Compound activity as filed in PubChem BioAssay.
KCC2 mod: modulates chloride dependent transport by human KCC2 | KCC2 cells, thallium flux FluoZin-2 fluorescence | Q9H2X9 | B-score of Tl+ flux slope (higher = more flux/activation; lower = inhibition) at 10 µM | 190,000 tested, 2.2% active;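 active means thallium flux slope and its plate-corrected score both differing from the plate sample mean at a set confidence after two filtering rounds, in either direction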;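 further: slope of fluorescence scaled to starting intensity during 10 to 20 s after thallium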
Target sequence (Q9H2X9 whole entry, looked up): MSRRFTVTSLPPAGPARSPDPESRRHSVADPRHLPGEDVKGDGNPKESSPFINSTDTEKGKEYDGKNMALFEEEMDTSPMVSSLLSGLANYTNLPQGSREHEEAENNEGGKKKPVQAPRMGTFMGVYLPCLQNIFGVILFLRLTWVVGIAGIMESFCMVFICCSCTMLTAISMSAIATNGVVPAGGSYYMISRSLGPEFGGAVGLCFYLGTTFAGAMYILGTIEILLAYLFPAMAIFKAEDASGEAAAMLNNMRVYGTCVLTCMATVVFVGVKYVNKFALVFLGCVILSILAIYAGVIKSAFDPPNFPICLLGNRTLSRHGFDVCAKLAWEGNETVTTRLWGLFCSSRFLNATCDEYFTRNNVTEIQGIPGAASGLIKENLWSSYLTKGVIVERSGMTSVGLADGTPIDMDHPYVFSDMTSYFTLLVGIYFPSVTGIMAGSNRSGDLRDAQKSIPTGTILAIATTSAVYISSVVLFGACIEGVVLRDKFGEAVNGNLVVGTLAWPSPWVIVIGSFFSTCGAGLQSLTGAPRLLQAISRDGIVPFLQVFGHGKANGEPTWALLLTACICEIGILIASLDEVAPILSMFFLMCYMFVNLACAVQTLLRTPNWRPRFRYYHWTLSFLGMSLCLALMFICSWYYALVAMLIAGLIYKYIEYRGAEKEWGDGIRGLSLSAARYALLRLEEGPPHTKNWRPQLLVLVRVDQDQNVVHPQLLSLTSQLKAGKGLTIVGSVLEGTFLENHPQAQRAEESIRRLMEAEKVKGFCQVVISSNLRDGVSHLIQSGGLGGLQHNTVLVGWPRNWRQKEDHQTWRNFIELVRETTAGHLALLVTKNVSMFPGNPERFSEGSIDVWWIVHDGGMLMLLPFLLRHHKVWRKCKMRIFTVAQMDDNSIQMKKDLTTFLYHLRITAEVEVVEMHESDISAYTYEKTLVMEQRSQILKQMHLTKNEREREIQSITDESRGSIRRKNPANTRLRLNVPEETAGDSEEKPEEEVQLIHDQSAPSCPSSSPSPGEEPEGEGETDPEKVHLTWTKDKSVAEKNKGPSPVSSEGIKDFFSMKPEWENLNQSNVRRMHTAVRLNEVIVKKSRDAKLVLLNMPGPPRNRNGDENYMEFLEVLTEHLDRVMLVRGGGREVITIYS
STAT3 activator: activators of IL-6 induced STAT3 signaling. U3A cells, IL-6 STAT3-luciferase reporter, luminescence; 100% = signal with IL-6 EC80 alone. activation (% of control), % at 5.6 µM. 190,000 tested, 0.91% active. AID 871;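 active means activation above the screen-wide mean of compound activation plus 3 SD, cut at about 130% in these data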
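system = STAT3-luciferase reporter U3A cells | reagent = IL-6 stimulus at 33 ng/mL final | timing = 1 h compound pre-exposure, 6 h IL-6 stimulation, 37 °C | measured by = luminescence | evaluation = % activation versus median of IL-6-stimulated wells | control set = IL-6-only wells as 100% reference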
STAT1 inh: reduces IFN-gamma driven STAT1 reporter signal; 200,000 tested, 0.35% active; NIH 3T3 STAT1-luciferase reporter, luminescence; inhibition, % at 5.5 µM; AID 920;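 active means inhibition above a set limit, the mean inhibition across all tested compounds plus 3 SD, cut at about 34% in these data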
HSV augment: increases HSV replication in cells; maximum fold increase; AID 1956; 220,000 tested, 0.005% active; HSV replication augmentation in cells, fold increase; in the data active means maximum fold increase above about 1.5; inconclusive means no clear call, values can overlap the other calls; tested in PC3 cells
STAT1 activator: activators of IFN-gamma induced STAT1 signaling; NIH 3T3 STAT1-luciferase reporter, luminescence; 100% = IFN-gamma alone, no compound; activation (% of control), % at 5.5 µM; 200,000 tested, 2.6% active; AID 932;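 active means activation above the screen-wide mean activation plus 3 SD, cut at about 130% in these data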
STAT3 inh: inhibitors of IL-6 induced STAT3 signaling; U3A cells, IL-6 STAT3-luciferase reporter, luminescence; host cell line lacks STAT1; inhibition, % at 5.5 µM; 190,000 tested, 0.89% active;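 active means inhibition above the mean inhibition across all screened compounds plus 3 SD, cut at about 44% in these data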
Of the large screens only hits and unclear results are named; the others gave an inactive call. Hits are enriched below; roughly 5.5% of the tested compounds scored in any of these assays.

CC(C)Cn1nc(NC(=O)c2cccs2)c2cc3ccccc3nc21	none (no result: STAT3 activator, STAT1 inh, STAT1 activator, STAT3 inh)
CC(=O)c1sc2nc(-c3cccs3)ccc2c1N	none
COc1cccc(-c2nnc(NC(=O)C3CCCCC3)o2)c1	none
COc1ccccc1-n1c(-c2ccc(Cl)cc2)c[nH]c1=S	none
O=c1cc(-c2ccc3c(c2)OCCO3)oc2ccc(Cl)cc12	STAT1 activator 142
CCCCCc1ccc(OCCCC[n+]2ccccc2)c(CCCCC)c1	none
COc1ccc2sc(NC(=O)NC(=O)c3c(Cl)cccc3Cl)nc2c1	none (no result: STAT3 activator, STAT1 inh, STAT1 activator, STAT3 inh)
Clc1ccc(CSc2ccc(-c3ccco3)nn2)cc1	none
Cn1c(=NC(=O)CCl)sc2ccccc21	none
C/C(=N\N=C\c1ccccc1F)c1nnn(-c2nonc2N)c1C	STAT1 activator 142
CCC(C)C(=O)N1CCc2cc(-c3csc(N)n3)ccc21 (stereo unspecified)	STAT1 activator 132
c1ccn2c(c1)nc1c2nc2ccccn21	none
COCCNC(=S)N1CCN(c2ccc(Cl)cc2)CC1	none
O=C(c1cc(COc2c(F)cccc2F)on1)N1CCC(c2ccccc2Cl)C1 (stereo unspecified)	none (no result: KCC2 mod)
Cn1cccc1C(C#N)c1ncc(C(F)(F)F)cc1Cl (stereo unspecified)	none
CC(C)CN(CC(C)C)S(=O)(=O)N1CCC(C(=O)NCCc2ccc(Cl)cc2)CC1	none
COc1ccccc1N1C(=O)S/C(=C\c2cc(C)n(C)c2C)C1=O	STAT1 activator 137
O=C(Nc1nccs1)c1cncc(Br)c1	STAT1 activator 142.9
Cc1cccc(N(CC(=O)N2CCN(c3ccc(F)cc3)CC2)S(C)(=O)=O)c1C	none
O=C(NC(=S)N1CCN(c2ccc(C(F)(F)F)cc2[N+](=O)[O-])CC1)c1cccs1	KCC2 mod 64.4
COc1cccc2cc(-c3ccccc3)c(=O)oc12	STAT1 activator 142
Cc1ccc(NC(=O)n2ccc(-c3ccc(-n4ccnc4)cc3)n2)cc1	STAT1 activator 135 (no result: KCC2 mod)
O=C1c2ccccc2NC(c2ccc(-c3ccc(Br)cc3)o2)N1O (stereo unspecified)	KCC2 mod 8.6
CCCOc1ccc2cc(-c3ccccn3)c(=O)oc2c1	STAT1 inh 39, STAT3 inh 98
O=C(N/N=C/c1ccc(-c2ccccc2Cl)o1)c1ccccc1	STAT1 activator 137
CCCCNC(=S)NC(=O)c1ccc([N+](=O)[O-])cc1	KCC2 mod 21.1
COc1ccc(/C=C/C(=O)Oc2cccc(/C=N/NC(=O)COc3c(C)cccc3C)c2)cc1	none
Nc1nc2c(Cl)cc(Cl)cc2s1	none
CN1CCN(c2ccccc2NC(=O)c2sc3ccccc3c2Cl)CC1	none
Cc1ccc(NC(=S)c2nc3ccccc3s2)cc1	STAT1 activator 134
Nc1ccccc1N=Cc1ccc(-c2cccc(Cl)c2)o1	STAT1 activator 140
O=[N+]([O-])c1cc(C(F)(F)F)ccc1N1CCCNCC1	none
O=C(O)c1c(N2CCCCC2)ccc([N+](=O)[O-])c1N1CCCCC1	none (no result: STAT3 activator, STAT1 inh, STAT1 activator, STAT3 inh)
Nc1c2c(nc3sc4c(c13)CCCCC4)CCCCC2	STAT1 activator 145
Cc1ccc(SCC(=O)Nc2cccc(-c3nnc(-c4ccco4)o3)c2)cc1	STAT1 activator 134 (no result: KCC2 mod)
CCN(c1ccccc1)c1ncnc2c1cnn2-c1ccccc1	STAT1 activator 131 (no result: KCC2 mod)
N#CCSc1nc2ccccc2o1	none (no result: STAT3 activator, STAT1 inh, STAT1 activator, STAT3 inh)
COc1ccc(NC(=O)C(=O)NNC(=O)C(C)Oc2ccc(Cl)cc2Cl)cc1 (stereo unspecified)	KCC2 mod 76
N#Cc1c(-c2cccs2)nc(SCC(=O)c2cccs2)[nH]c1=O	none
CC1(C)CC(=O)c2cnc3c(C#N)cnn3c2C1	none
CC(=O)Cn1c(N2CCC(Cc3ccccc3)CC2)nc2c1c(=O)[nH]c(=O)n2C	none
N#Cc1c(NCCN)nc(NCc2ccccc2)c2c1CCN(Cc1ccccc1)C2	none
O=C(O)c1c2c(nc3ccccc13)/C(=C/c1ccc(O)cc1)CC2	STAT1 inh 43, STAT3 inh 58
COc1ccc2nc3cccc(OC)c3nc2c1	STAT1 activator 129
Fc1ccc2nc(Nc3nc4c(F)cc(F)cc4s3)sc2c1	KCC2 mod 17.5
Cn1cc(Cl)c(C(=O)Nc2nc3ccccc3s2)n1	STAT1 activator 148
CCOc1cc(/C=N/NC(=O)c2ccncc2)cc(Cl)c1OS(C)(=O)=O	none
CC(C)n1c2ccccc2c2cc([N+](=O)[O-])ccc21	none
Cc1ccccc1C(=O)NNC(=S)NC(=O)c1ccc(Cl)cc1Cl	KCC2 mod 28
Nc1c(C(=O)N2CCCC2)sc2nc(-c3ccccc3)ccc12	none (no result: STAT3 activator, STAT1 inh, STAT1 activator, STAT3 inh)
COc1ccc(C(=O)N/C(=C\c2cn(C)c3ccccc23)C(=O)OCC(C)C)cc1	none (no result: HSV augment)
Cc1c(NC(=S)NC(=O)c2ccco2)cccc1-c1nc2ncccc2o1	KCC2 mod 13
COc1ccc(C2CC(=O)Oc3c2c(=O)n(C)c2ccccc32)c(OC)c1OC (stereo unspecified)	none
CCCN1C(=O)/C(=C/c2ccc(C)s2)NC1=S	KCC2 mod 40
CCC(=O)Nc1cccc(-c2cc3ccccc3oc2=O)c1	STAT1 activator 134
CSc1ncc(Cl)c(C(=O)Nc2cccc(C)c2)n1	none
O=C(Nc1cccc(Br)c1)c1cc2ccccc2o1	STAT1 activator 142
O=C(c1cc2ccccc2c(=O)o1)N1CCCCCC1	none
Cc1ccc2nc(-c3ccc(NC(=S)NC(=O)C(C)C)cc3)sc2c1	none
CCOC(=O)c1ccc(NC(=S)NC(=O)COc2ccccc2)cc1	KCC2 mod 18
O=C(CCC1CCCN(C(=O)CCCc2ccccc2)C1)N1CCN(c2ccccn2)CC1 (stereo unspecified)	none (no result: STAT3 activator, STAT1 inh, STAT1 activator, STAT3 inh)
Cc1ccc(/C=C/C(=O)Nc2nc3ccccc3[nH]2)cc1	STAT1 activator 129
CCOC(=O)C(=O)Nc1ccc(S(=O)(=O)N2CCOCC2)cc1OC	none
COc1ccc(-n2c(C)cc(C(=O)CN3C(=O)c4ccccc4C3=O)c2C)cc1	STAT1 activator 134.2
O=C(Nc1nnc(C(F)(F)F)s1)c1ccc(Br)s1	STAT1 inh 42, STAT3 inh 46
CCCCCCCCCCCCOC1OC(CO)C(O)C(O)C1NC(C)=O (stereo unspecified)	none
O=C(NC1CCCCC1)C(c1ccc2ncccc2c1)N(Cc1ccc2c(c1)OCO2)C(=O)c1cccs1 (stereo unspecified)	STAT1 inh 36 (no result: KCC2 mod)
CCC(=O)Nc1ccc2c(c1)ncn2-c1ccc(OC)cc1	none
COc1ccc(-c2cc(-c3cc(C)ccc3O)[nH]n2)cc1	STAT3 activator 139.6, STAT1 activator 146.3
COc1cc(C2CC(=O)Nc3c2c(=O)nc2c(C)cccn32)cc(OC)c1OC (stereo unspecified)	none
O=C(Nc1ccccc1)Nc1cccc2ccccc12	none (no result: STAT3 activator, STAT1 inh, STAT1 activator, STAT3 inh)
O=C(Nc1ccccc1)c1c2c(nc3ccccc13)CCCC2	none (no result: STAT3 activator, STAT1 inh, STAT1 activator, STAT3 inh)
Cn1c(SCc2ccc(F)cc2)nnc1-c1cccs1	STAT1 activator 140 (no result: KCC2 mod)
CN1N=C(C(=O)Nc2ccc3c(c2)CCC3)CCC1=O	STAT1 activator 132
S=c1[nH]nc(-c2cccc(Cl)c2)n1CCN1CCCCC1	none (no result: HSV augment)
O=c1oc2ccc3ccccc3c2cc1-c1nnc(-c2ccccc2)o1	none
O=C(NC(=S)Nc1ccc(S(=O)(=O)NC2CCCCC2)cc1)c1cccs1	none
